Results taken from ChEMBL document CHEMBL1155871, “Synthesis and evaluation of pyrazolo[3,4-b]pyridines and its structural analogues as TNF-alpha and IL-6 inhibitors” (Bioorg Med Chem, 2008).
≈ marks a conversion by molar mass, not a printed value.

Columns and labels:
THP-1 [1] = assay: Antiinflammatory activity in human THP1 cells assessed as inhibition of LPS-induced TNFalpha at 10 uM by ELISA; format: functional
Summary of the method: (§1)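 THP-1 cells grown in RPMI 1640 with 10% FBS, penicillin and streptomycin, then differentiated with PMA. After plating, cells took test compound or vehicle (0.5% DMSO) for 30 min at 37 °C. LPS (E. coli 0127:B8) was then added and plates were kept 24 h at 37 °C, 5% CO2. Supernatant TNF-α and IL-6 measured by ELISA. Percent inhibition was taken against control, and IC50 by nonlinear regression.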

THP-1 [2] = assay: Antiinflammatory activity in human THP1 cells assessed as inhibition of IL6 at 10 uM by ELISA; format: functional; summary of the method: as §1
THP-1 [3] = assay: Cytotoxicity against human THP1 cells at 10 uM; format: functional
Summary of the method: (§2)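 PMA-differentiated THP-1 cells in RPMI 1640 with 10% FBS were pretreated 30 min at 37 °C with compound or vehicle (0.5% DMSO). They were then stimulated with LPS for 24 h at 37 °C, 5% CO2. Viability was scored with CCK-8 in the same wells as the cytokine assay.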

Phosphodiesterase 4 = Phosphodiesterase 4 (Homo sapiens, UniProt P27815+Q08499+Q07343+Q08493); assay: Inhibition of PDE4 in human U937 cells by cAMP SPA enzyme assay; format: cell-based; conditions: u-937
PBMC = assay: Antiinflammatory activity in […] PBMC assessed as inhibition of LPS-induced TNFalpha by ELISA; format: functional, cell-based; conditions: Homo sapiens
[4] = molecular target: Cyclin-dependent kinase 1/cyclin B1 (Homo sapiens, UniProt P06493); assay: Inhibition of CDK1/cyclinB; format: protein-complex assay
THP-1 [5] = assay: Antiinflammatory activity in human THP1 cells assessed as inhibition of LPS-induced TNFalpha by ELISA; format: functional, cell-based; summary of the method: as §1
THP-1 [6] = assay: Antiinflammatory activity in human THP1 cells assessed as inhibition of LPS-induced IL6 by ELISA; format: functional, cell-based; summary of the method: as §1
THP-1 [7] = assay: Cytotoxicity against human THP1 cells; format: functional, cell-based; summary of the method: as §2
THP-1 [8] = assay: Antiinflammatory activity in human THP1 cells assessed as inhibition of LPS-induced TNFalpha at 1 uM by ELISA; format: functional; summary of the method: as §1
THP-1 [9] = assay: Antiinflammatory activity in human THP1 cells assessed as inhibition of LPS-induced IL6 at 1 uM by ELISA; format: functional; summary of the method: as §1
THP-1 [10] = assay: Cytotoxicity against human THP1 cells at 1 uM; format: functional; summary of the method: as §2
Escherichia coli = assay: Antimicrobial activity against Escherichia coli; format: functional, organism-based
Candida albicans = assay: Antimicrobial activity against Candida albicans; format: functional, organism-based
THP-1 [11] = assay: Antiinflammatory activity in human THP1 cells assessed as inhibition of LPS-induced TNFalpha at 30 uM by ELISA; format: functional; summary of the method: as §1
[12] = molecular target: Mitogen-activated protein kinase 14 (Homo sapiens, UniProt Q16539); assay: Inhibition of p38alpha MAPK
Mus musculus = assay: Inhibition of LPS-induced TNFalpha release in mouse at 20 mg/kg, po; format: functional
Trypanosoma cruzi = assay: Antichagasic activity against Trypanosoma cruzi; format: functional, organism-based

Mitogen-activated protein kinase 14, sequence (Q16539 whole entry): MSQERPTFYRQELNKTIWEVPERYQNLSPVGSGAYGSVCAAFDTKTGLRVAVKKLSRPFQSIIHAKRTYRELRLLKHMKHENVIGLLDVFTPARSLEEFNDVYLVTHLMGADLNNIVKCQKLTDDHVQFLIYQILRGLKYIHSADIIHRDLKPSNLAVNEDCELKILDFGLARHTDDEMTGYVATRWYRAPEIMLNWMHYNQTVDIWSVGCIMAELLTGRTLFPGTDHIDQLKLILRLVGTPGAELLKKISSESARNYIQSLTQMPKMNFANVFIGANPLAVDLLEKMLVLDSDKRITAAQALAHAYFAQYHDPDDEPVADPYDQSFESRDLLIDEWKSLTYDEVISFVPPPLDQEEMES
Cyclin-dependent kinase 1/cyclin B1, sequence (P06493 whole entry): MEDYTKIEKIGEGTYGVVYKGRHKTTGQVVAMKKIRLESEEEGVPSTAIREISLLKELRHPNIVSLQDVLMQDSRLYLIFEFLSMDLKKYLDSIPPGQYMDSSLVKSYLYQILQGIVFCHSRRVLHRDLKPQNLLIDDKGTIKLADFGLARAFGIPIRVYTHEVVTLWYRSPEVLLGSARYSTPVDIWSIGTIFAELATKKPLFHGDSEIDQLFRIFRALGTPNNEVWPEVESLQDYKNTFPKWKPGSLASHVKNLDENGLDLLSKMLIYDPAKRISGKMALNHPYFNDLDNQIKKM
Cyclin-dependent kinase 1/cyclin B1, sequence (P14635 whole entry, further chain): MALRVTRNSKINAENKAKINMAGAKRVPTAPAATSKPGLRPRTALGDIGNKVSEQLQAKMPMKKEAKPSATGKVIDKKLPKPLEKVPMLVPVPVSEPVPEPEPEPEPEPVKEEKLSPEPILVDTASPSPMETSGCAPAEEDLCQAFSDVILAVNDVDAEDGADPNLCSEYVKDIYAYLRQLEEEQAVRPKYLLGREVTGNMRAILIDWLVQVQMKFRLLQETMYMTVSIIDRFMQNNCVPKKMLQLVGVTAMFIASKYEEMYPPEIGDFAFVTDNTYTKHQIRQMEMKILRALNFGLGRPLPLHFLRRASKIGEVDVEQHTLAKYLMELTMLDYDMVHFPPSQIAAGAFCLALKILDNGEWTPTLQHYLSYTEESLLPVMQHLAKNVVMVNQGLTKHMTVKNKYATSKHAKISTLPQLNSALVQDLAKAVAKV

| SMILES | inhibition at 10 µM (THP-1 [1]) | inhibition at 10 µM (THP-1 [2]) | inhibition at 10 µM (THP-1 [3]) | further results |
| --- | --- | --- | --- | --- |
| O=c1[nH]c(=O)c2cc(CCCO)cnc2[nH]1 | 0% | 37% | 12% | – |
| Cc1nn(-c2ccccc2)c2ncc(CCCO)cc12 | 8% | 19% | 16% | – |
| CCn1ncc2c(-c3cncc(Br)c3)c(C#N)c(C)nc21 | – | – | – | IC50 (Phosphodiesterase 4): > 1000 nM; IC50 (PBMC): 27 nM |
| CC(=O)OCCCc1cnc2ccnn2c1 | 13% | 66% | 0% | – |
| CCNCc1cncc(-c2cnc3c(c2)C(c2nc4cc(F)ccc4[nH]2)N=N3)c1 (configuration not stated) | – | – | – | IC50 [4]: 0.7 nM |
| Cc1ccc(-c2cc3ncc(CCCO)cn3n2)cc1 | 0% | 0% | 9% | – |
| C[C@@H]1C[C@H]2[C@@H]3CCC4=CC(=O)C=C[C@]4(C)[C@@]3(F)[C@@H](O)C[C@]2(C)[C@@]1(O)C(=O)CO [DEXAMETHASONE] | – | – | – | IC50 (THP-1 [5]): 50 nM; IC50 (THP-1 [6]): 7 nM; IC50 (THP-1 [7]): > 100000 nM; inhibition at 1 µM (THP-1 [8]): 72%; inhibition at 1 µM (THP-1 [9]): 94%; inhibition at 1 µM (THP-1 [10]): 0% |
| CCO[C@@H](C1=CC2C(C)=NN(c3ccccc3)C2N=C1)[C@H](O)[C@@H](O)COC (some centres not stated) | 2% | 43% | 8% | – |
| Cc1ccc(O)c(C(=O)c2cnc3onc(-c4ccccc4)c3c2)c1 | 0% | 63% | 25% | – |
| COc1cc(-c2cc(-c3ccc(Cl)c(Cl)c3)nc3[nH]nc(C)c23)cc(OC)c1OC | – | – | – | IC50 (Escherichia coli): 22000 nM; IC50 (Candida albicans): 18000 nM |
| Cc1ccc(O)c(C(=O)c2cnc3c(c2)c(C)nn3-c2ccccc2)c1 | 0% | 54% | 39% | – |
| Cc1ccc(O)c(C(=O)c2cnc3[nH]c(=O)[nH]c(=O)c3c2)c1 | 6% | 39% | 0% | – |
| CC(=O)OCCCc1cnc2ncnn2c1 | 7% | 45% | 0% | – |
| COc1ccc(-c2nn(-c3ccccc3)c3ncc(CCCO)cc23)cc1 | 12% | 36% | 10% | – |
| Cc1nn(C)c2ncc(C(=O)c3cc(F)ccc3O)cc12 | 0% | 34% | 19% | – |
| CCO[C@@H](C1=CC2C(c3ccc(OC)cc3)=NN(c3ccccc3)C2N=C1)[C@H](OC)[C@@H](O)COC (some centres not stated) | 15% | 35% | 6% | inhibition at 30 µM (THP-1 [11]): 30% |
| OCCCc1cnc2nc3ccccc3n2c1 | 0% | 18% | 9% | – |
| Cc1ccc(O)c(C(=O)c2cnc3onc(C)c3c2)c1 | 5% | 58% | 16% | IC50 (THP-1 [5]): > 100000 nM; IC50 (THP-1 [6]): 160 nM; IC50 (THP-1 [7]): > 100000 nM |

| SMILES | inhibition at 10 µM (THP-1 [1]) | inhibition at 10 µM (THP-1 [2]) | inhibition at 10 µM (THP-1 [3]) | further results |
| --- | --- | --- | --- | --- |
| CCO[C@@H](C1=CC2C(C)=NN(c3ccccc3)C2N=C1)[C@H](OC)[C@@H](O)COC (some centres not stated) | 19% | 44% | 4% | inhibition at 30 µM (THP-1 [11]): 30% |
| COC[C@H](O)[C@@H](OC)[C@@H](OC)C1=CC2C(C)=NN(C)C2N=C1 (some centres not stated) | 20% | 35% | 5% | inhibition at 30 µM (THP-1 [11]): 30% |
| CCO[C@@H](C1=CC2C(c3ccc(O)cc3)=NN(c3ccccc3)C2N=C1)[C@H](O)[C@@H](O)CO (some centres not stated) | 0% | 40% | 5% | – |
| CCn1ncc2c(-c3cncc(C)c3)c(/C=C/C(=O)O)cnc21 | – | – | – | IC50 (Phosphodiesterase 4): > 1000 nM; IC50 (PBMC): 15.7 nM |
| CCn1ncc2cc(CCCOC(C)=O)cnc21 | 0% | 16% | 13% | – |
| COc1ccc(C(=O)NN2CCOCC2)cc1-c1n[nH]c2nc(Nc3ccc(F)cc3F)ccc12 | – | – | – | IC50 [12]: 0.7 nM; inhibition in vivo at 20 mg/kg (Mus musculus): 97% |
| Cc1nn(-c2ccccc2)c2nc(-c3ccccc3)cc(C(=O)N/N=C/c3ccc(O)cc3)c12 | – | – | – | IC50 (Trypanosoma cruzi): 1.9 µg/mL (≈ 4.25 µM) |
| COc1ccc(-c2nn(-c3ccccc3)c3ncc(C(=O)c4cc(C)ccc4O)cc23)cc1 | 0% | 49% | 27% | – |
| Cc1cc(C)c(O)c(C(=O)c2cnc3c(c2)c(C)nn3-c2ccccc2)c1 | 0% | 44% | 14% | – |
| CCO[C@@H](C1=CC2C(C)=NN(c3ccccc3)C2N=C1)[C@H](O)[C@@H](O)CO (some centres not stated) | 3% | 44% | 9% | – |
| CCn1ncc2cc(CCCO)cnc21 | 0% | 45% | 8% | – |
| OCCCc1cnc2ncnn2c1 | 4% | 43% | 0% | – |
| Cc1ccc(O)c(C(=O)c2cnc3c(c2)c(C)nn3C)c1 | 0% | 60% | 41% | – |
| Cc1nn(C)c2ncc(CCCO)cc12 | 6% | 27% | 7% | – |
| Cc1ccc(O)c(C(=O)c2cnc3nc4ccccc4n3c2)c1 | 5% | 32% | 37% | – |
| COC[C@H](O)[C@@H](OC)[C@@H](OC)c1cnc2cc(-c3ccc(C)cc3)nn2c1 | 18% | 34% | 3% | inhibition at 30 µM (THP-1 [11]): 30% |
| Cc1ccc(-c2cc3ncc(C(=O)c4cc(C)ccc4O)cn3n2)cc1 | 0% | 9% | 5% | – |
